Results pooled from the literature.
pIC50: −log10 of the molar value.

| SMILES | cell line | observed | mode | method | time | setting | pIC50 |
| --- | --- | --- | --- | --- | --- | --- | --- |
| COc1ccc(NC(=O)C2=C(C)NC(C)=C(C(=O)Nc3ccc(OC)cc3OC)C2c2ccccc2)c(OC)c1 | Vero | cell growth or viability |  | MTT |  |  | 4.06 |
| COc1cc2c3c(n(CCCNC(C)C)c(=O)c2cc1OC)-c1nc2c(cc1C3=O)OCO2 | HL-60 | cell growth or viability |  | MTS | 72 h |  | 6.48 |
| COc1cc2c(NC3CCN(CCCC(=O)NCCCCCCCCCCCC(=O)N[C@H](C(=O)N4C[C@H](O)C[C@H]4C(=O)NCc4ccc(-c5scnc5C)cc4)C(C)(C)C)CC3)nc(N3CCC(F)(F)CC3)nc2cc1OCCCN1CCCC1 | NCI-H1299 | cell growth or viability |  | CCK-8 | 8 days |  | 5.30 |
| CC1(C)CCC(CN2CCN(c3ccc(C(=O)NS(=O)(=O)c4ccc(NCC5CCOCC5)c([N+](=O)[O-])c4)c(Oc4cnc5[nH]ccc5c4)c3)CC2)=C(c2ccc(Cl)cc2)C1 | Maver1 | cell growth or viability |  | ATP luminescence | 48 h |  | 8.19 |
| C#CCOc1ccc(/C=C/c2cc(OC)cc(OC)c2-c2cnnn2C(=O)NCCc2ccccc2)cc1 | RAW264.7 | NO release | inhibitor | Griess | 24 h | LPS-stimulated | 4.93 |
| C=C(F)C(=O)N1CCN(c2nc(OC[C@@H]3CCCN3C)nc3c2CCN(c2cccc4cccc(Cl)c24)C3)C[C@@H]1CC#N | Lu-65 | cell growth or viability |  | ATP luminescence |  | 3D culture | 8.73 |
| COc1ccc(NC(=O)C2=C(C)NC(C)=C(C(=O)Nc3cc(OC)c(Cl)cc3OC)C2c2cccc(Cl)c2)c(OC)c1 (centres unmarked) | Vero | cell growth or viability |  | MTT |  |  | 4.30 |
| COc1cc(NC(=O)c2ccc(C#N)cc2)ccc1S(N)(=O)=O | RAW264.7 | cell growth or viability |  | MTT | 48 h |  | < 4.00 |
| COc1cc2c3c(n(CCCN4CCOCC4)c(=O)c2cc1OC)-c1nc2c(cc1C3=O)OCO2 | HL-60 | cell growth or viability |  | MTS | 72 h |  | < 5.70 |
| COc1cc(NC(=O)c2ccccc2[N+](=O)[O-])ccc1S(N)(=O)=O | RAW264.7 | cell growth or viability |  | MTT | 48 h |  | < 4.00 |
| Cc1ccc(-c2cc(C(F)(F)F)nn2-c2ccc(S(N)(=O)=O)cc2)cc1 | RAW264.7 | NO release | inhibitor | Griess | 24 h | LPS-stimulated | < 4.70 |
| COc1cc(NC(=O)c2cccc(I)c2)ccc1S(N)(=O)=O | RAW264.7 | cell growth or viability |  | MTT | 48 h |  | < 4.00 |
| CC#CCOc1ccc(/C=C/c2cc(OC)cc(OC)c2-c2cnnn2C(=O)NC(C)C)cc1 | RAW264.7 | NO release | inhibitor | Griess | 24 h | LPS-stimulated | 5.26 |
| COc1ccc(NC(=O)C2=C(C)NC(C)=C(C(=O)Nc3ccc(OC)cc3OC)C2c2ccc(O)cc2)c(OC)c1 | Vero | cell growth or viability |  | MTT |  |  | 4.15 |
| CC(C)c1ccccc1[C@@H]1CCCN1C1CC2(CCN(c3ccc(C(=O)NS(=O)(=O)c4ccc(NC[C@H]5CC[C@](C)(O)CC5)c([N+](=O)[O-])c4)c(Oc4cnc5[nH]ccc5c4)c3)CC2)C1 | HL-60 | cell growth or viability |  | ATP luminescence | 48 h |  | 6.42 |
| COc1cc(NC(=O)c2cccc(C)c2)ccc1S(N)(=O)=O | RAW264.7 | cell growth or viability |  | MTT | 48 h |  | < 4.00 |
| CC(C)Oc1ccc(S(=O)(=O)c2ccc(Oc3cc(OCC(N)=O)c(C(=O)C(Cl)Cl)cc3[N+](=O)[O-])cc2)cc1 | NCI-H1299 | cell growth or viability |  | MTT | 72 h |  | 6.51 |
